SUMO1 PPI mod: SUMO1-SIM interaction modulation; P63165; SUMO1 binding to a labelled peptide, TR-FRET, 1 h; inhibition, % at 20 µM; 360,000 compounds, 0.33% hits; in the data active = inhibition above about 37%
NadD block: inhibitors of Staphylococcus aureus NadD. purified NadD enzyme, colorimetric absorbance read-out. inhibition, % at 20 µM. 360,000 compounds, 0.78% hits. AID 602399; in the data active = inhibition above about 26%
DNMT1 inh: inhibitors of human DNMT1; 360,000 compounds, 0.83% hits; inhibition (reported as % activation of signal), % at 10 µM; DNMT1 molecular beacon, Hinp1I cleavage, fluorescence; P26358; in the data active = inhibition above about 50%
STEP block: STEP (human) phosphatase inhibition | 360,000 compounds, 0.25% hits | recombinant STEP, OMFP fluorogenic substrate, fluorescence | P54829 | inhibition, % at 20 µM;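 active = inhibition at 20 µM, scaled per plate between control wells, above about 37%, limit read from the data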;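 note: 0% = DMSO with enzyme and substrate and 100% = substrate only without enzyme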
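Also added – OMFP at 25 µM · Test system – STEP tyrosine phosphatase · Technique – FITC-channel fluorescence of OMFP product · Schedule – 20 min at room temperature, dark · Evaluation – control-normalized % inhibition with plate pattern correction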
Scp1 inh: blocks human Scp-1 phosphatase activity; Recombinant Scp1, phosphopeptide, malachite green phosphate absorbance; Q9GZU7; inhibition, % at 20 µM; 340,000 compounds, 0.88% hits;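 active = inhibition above about 50% at 20 µM, limit read from the data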;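 note: plate controls were DMSO wells with enzyme for no effect and wells lacking enzyme for full effect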
Target sequence (Q9GZU7 76-261 limits assumed): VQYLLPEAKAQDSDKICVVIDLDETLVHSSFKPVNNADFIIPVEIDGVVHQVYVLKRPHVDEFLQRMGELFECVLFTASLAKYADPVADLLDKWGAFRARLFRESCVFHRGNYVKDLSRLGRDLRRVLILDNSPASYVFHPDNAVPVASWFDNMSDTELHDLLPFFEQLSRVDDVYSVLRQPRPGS
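Times: enzyme reaction 45 min at room temperature, colour 5 min, stabilisation 30 min. Material: SCP-1 catalytic fragment, aa 76-261. Medium: Acidic Tris acetate buffer with magnesium and detergent. Signal: colorimetric free-phosphate detection, absorbance 630 nm. Read-out basis: % inhibition of SCP-1 phosphate liberation. Reagent: Phosphorylated 17-residue peptide substrate.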
LMPTP block: LMPTP (human) inhibition | recombinant LMPTP-A, OMFP fluorogenic substrate, fluorescence intensity | inhibition, % at 20 µM | 360,000 compounds, 0.22% hits | AID 651560;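 active = compounds that cut the enzyme signal by at least half of the control window in the single-dose screen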;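 note: plate controls were DMSO wells with enzyme plus substrate for no effect and substrate without enzyme for full effect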
Target sequence (P24666 whole entry, looked up): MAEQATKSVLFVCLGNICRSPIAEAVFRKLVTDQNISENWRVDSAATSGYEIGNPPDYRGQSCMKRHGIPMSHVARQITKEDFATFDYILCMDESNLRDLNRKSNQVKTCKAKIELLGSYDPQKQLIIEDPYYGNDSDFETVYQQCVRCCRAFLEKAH
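Test system: LMPTP-A phosphatase enzyme; input: 0.625 nM LMPTP-A final; reagent: OMFP substrate, 400 µM final; compound dosing: 20 µM single dose, 3% DMSO; incubation: 50 min dark incubation at room temperature; measured by: endpoint fluorescence intensity from OMFP dephosphorylation; measure: % inhibition relative to no-enzyme and uninhibited control wells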
STEP inh conf: STEP (human) phosphatase inhibition, single concentration confirmation | shares compounds with STEP block | recombinant STEP, OMFP fluorogenic substrate, fluorescence | inhibition, % at 20 µM | 520 compounds, 32% hits | AID 623866; call rule not given here;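 note: 0% = enzyme with substrate plus DMSO and 100% = substrate without enzyme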
* hit, by the source's call; x = no result shown. In the library only some 2.4% were active in any assay of this set; here they are far more common.

SMILES	SUMO1 PPI mod	NadD block	DNMT1 inh	STEP block	Scp1 inh	LMPTP block	STEP inh conf
CC(C)(C)C(=O)Nc1ccc(C(=O)Nc2cccc(Oc3ccc(C(=O)O)c(C(=O)O)c3)c2)cc1	13	3	8	60*	18	-1	82*
O=C(O)c1ccc(NC(=O)c2ccccc2NC(=O)c2cccc(F)c2)cc1	2	-6	-3	68*	-8	-2	13
CCN1C(=O)/C(=C/C=C2/SCCN2C)SC1=S	-217	7	36	-4	-7	8	x
Cc1ccc(Cn2c(=N)c(C(=O)NCC3CCCO3)cc3c(=O)n4ccccc4nc32)cc1 (stereo unspecified)	-36	0	1	1	6	1	x
CCOc1ccc(C(=S)N2CCN(C)CC2)cc1	0	-1	-2	81*	-7	-1	48*
OCCN1CCN(C(=S)c2ccc(Cl)cc2)CC1	-1	1	1	70*	1	1	13
CCOC(=O)N1CCC(N(CCN(C)C)C(=S)Nc2ccccc2OCC)CC1	-3	-3	0	45*	9	-5	22
CC1(C)CC(NC(=S)Nc2ccc(S(N)(=O)=O)cc2)CC(C)(C)N1	-1	-8	8	63*	7	2	16
Cc1ccc(Nc2nnc(-c3ccc4c(c3)OCO4)o2)c(C)c1	-1	0	-2	48*	-17	2	4
Cc1ccc(S(=O)(=O)c2nc(N3CCOCC3)sc2Cl)cc1	10	2	1	2	-5	2	x
COc1ccc(C(=O)O)cc1S(=O)(=O)Nc1ccccc1-c1ccccc1	2	-9	0	2	-5	-2	x
CCCOc1ccc(C(=O)NC(=S)N2CCN(c3cc4c(cc3F)c(=O)c(C(=O)O)cn4CC)CC2)cc1	6	10	0	3	-1	49	x
CC(C)C[C@@H](CN)NC(=O)c1nc[nH]c1C(=O)N[C@@H](Cc1c[nH]c2ccccc12)C(=O)CNC[C@H](C)NC(=O)c1nc[nH]c1C(=O)N[C@@H](C)C(=O)O	5	17	9	0	-8	-3	x
Cc1ccc(S(=O)(=O)NCC(=O)N2CCN(c3ccc(F)cc3)CC2)cc1	-2	1	1	40*	-4	-2	-3
Cc1nc(C(C)NC(=O)CCc2nnc(-c3ccsc3)o2)cs1 (stereo unspecified)	-3	-1	1	0	0	-2	x
CCn1c(-c2nonc2NC(=O)c2ccccc2)nc2ccccc21	0	-9	14	0	-6	6	x
O=C(O)c1ccccc1C(=O)NCC(O)c1ccccc1 (stereo unspecified)	6	-5	-1	91*	-13	-1	-4
CCN1CCN(C(=S)c2ccc([N+](=O)[O-])cc2)CC1	-20	-1	3	62*	1	-1	24
COc1ccc(NC(=S)N2CCC(N(C)CC3CCCO3)CC2)cc1Cl (stereo unspecified)	-2	-5	7	50*	2	-5	42*
O=C(Nc1ccnc(-c2cccnc2)n1)c1cccs1	4	2	1	0	-5	-1	x
CSc1ccc(C(=S)N2CCN(Cc3ccccc3)CC2)cc1	-3	-1	-3	52*	-5	-1	25
CCN1CCN(C(=S)c2ccc(OC)cc2)CC1	2	-3	2	73*	1	-1	31
CN1CCN(Cc2nc3ccccc3c(=O)n2Cc2nc(-c3cccc([N+](=O)[O-])c3)cs2)CC1	-19	6	-17	43*	-3	5	13
O=C1CSc2cc(Cl)ccc2N1	1	-1	0	37*	10	0	16
CCc1c(C)nc2cc(-c3ccc(Cl)cc3)[nH]n2c1=O	6	2	2	2	-7	1	x
O=C(COc1ccc(Br)cc1)NCCCn1ccnc1	-4	10	-6	-4	-7	-2	x
CCN(CC)C(=O)c1ccccc1NC(=O)c1ccccc1SC	3	1	-1	43*	-3	-2	5
C/C(CC(=O)Nc1ccc2c(c1)OCCO2)=N\NC(=O)COc1ccccc1C	1	-4	-2	50*	2	0	6
CC1(C(=O)N2CC3(CC(c4cccc(NC(=O)COc5ccc(Cl)cc5)c4)=NO3)C[C@@H]2C(N)=O)CC1 (stereo partly specified)	4	4	-3	-2	-2	-1	x

Screening results: PubChem BioAssay, Sanford-Burnham Center for Chemical Genomics
